Assay results reported in publication PMC4000071 (Journal of Toxicologic Pathology, 2014).

What was measured:
p-glycoprotein = conditions: cited from earlier work
[1] = 3-month toxicity study, toxicokinetics; type: in vivo, beagle dogs; conditions: 30 mg/kg/day
Summary of the method: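 Dogs received 7, 15 or 30 mg/kg/day by oral gavage for 3 months. Serial blood was drawn on Days 1, 23, 56 and 91, pre-dose and from 0.5 to 24 h post-dose. One decedent was sampled on Day 86 before euthanasia. Plasma drug was measured and tmax, Cmax, AUC and t1/2 were derived.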

dog pharmacokinetics = type: in vivo
brain 5-HT1B receptors = conditions: non-human primates; cited from earlier work
phospholipidosis (PLD) = assay: in vitro PLD screen; type: cell-based; conditions: read-out: EC50 (phospholipogenic, in vitro); in vitro PLD screen; unpublished data
adrenergic α1A receptor = target: T1, adrenergic α1A receptor (Homo sapiens, UniProt P35348); assay: secondary pharmacology screens, α1A; type: biochemical; conditions: 10 µM
T1 sequence (P35348 1-466): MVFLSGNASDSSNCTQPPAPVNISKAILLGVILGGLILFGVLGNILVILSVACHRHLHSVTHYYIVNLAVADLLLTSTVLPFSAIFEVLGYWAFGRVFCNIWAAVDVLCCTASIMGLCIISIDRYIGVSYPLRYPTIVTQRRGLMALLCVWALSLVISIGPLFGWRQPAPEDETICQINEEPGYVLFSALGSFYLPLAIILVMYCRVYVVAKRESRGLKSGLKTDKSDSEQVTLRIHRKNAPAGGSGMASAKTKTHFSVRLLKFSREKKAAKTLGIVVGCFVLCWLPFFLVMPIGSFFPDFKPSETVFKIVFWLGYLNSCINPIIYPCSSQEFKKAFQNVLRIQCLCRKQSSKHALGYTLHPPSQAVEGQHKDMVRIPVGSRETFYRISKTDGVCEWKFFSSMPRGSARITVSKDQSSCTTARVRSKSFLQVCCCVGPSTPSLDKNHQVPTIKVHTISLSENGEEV

adrenergic α1D receptor = target: T2, adrenergic α1D receptor (Homo sapiens, UniProt P25100); assay: secondary pharmacology screens, α1D; type: binding; conditions: 10 µM
T2 sequence (P25100 1-572): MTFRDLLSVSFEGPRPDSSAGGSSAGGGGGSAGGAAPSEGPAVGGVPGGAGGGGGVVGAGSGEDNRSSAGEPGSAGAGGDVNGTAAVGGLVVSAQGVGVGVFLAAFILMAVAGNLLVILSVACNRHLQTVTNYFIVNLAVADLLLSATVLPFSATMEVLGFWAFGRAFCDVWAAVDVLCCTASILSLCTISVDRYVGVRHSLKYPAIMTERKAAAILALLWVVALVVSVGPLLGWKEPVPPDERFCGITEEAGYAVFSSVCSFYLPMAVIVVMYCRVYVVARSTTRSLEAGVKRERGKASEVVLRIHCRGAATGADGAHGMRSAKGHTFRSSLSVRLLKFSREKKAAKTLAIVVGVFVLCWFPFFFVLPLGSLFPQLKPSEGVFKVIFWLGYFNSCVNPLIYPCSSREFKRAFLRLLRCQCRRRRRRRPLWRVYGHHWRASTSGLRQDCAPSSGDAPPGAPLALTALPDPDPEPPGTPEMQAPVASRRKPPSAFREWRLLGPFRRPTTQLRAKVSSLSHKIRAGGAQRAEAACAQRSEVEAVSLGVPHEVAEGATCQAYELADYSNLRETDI

healthy volunteers = conditions: single ascending oral doses from 1 to 40 mg; cited from earlier work
beagle dogs = assay: 1-month toxicity study, in-life, clinical pathology and pathology; type: in vivo; conditions: dog
[2] = 1-month, 47 mg/kg/day, 4 affected dogs
[3] = 1-month, 47 mg/kg/day, Week 2 until end of dosing

COc1cc2c(c(N3CCN(C)CC3)c1)O[C@@H](C(=O)Nc1ccc(N3CCOCC3)cc1)CC2 [AZD3783, (2R)-6-methoxy-8-(4-methylpiperazin-1-yl)-N-(4-morpholin-4-ylphenyl) chromane-2-carboxamide]
p-glycoprotein substrate (p-glycoprotein): not likely to be a p-glycoprotein substrate | plasma concentration ([1]; decedent female, prior to euthanasia on Day 86): 17 µM | exposure relative to predicted therapeutic exposure ([1]; dog, 3-month study): 350 fold | steady state volume of distribution (dog pharmacokinetics): 4.3 L/kg | plasma clearance (dog pharmacokinetics; after IV dosing): 18 mL/min/kg | F (oral) (dog pharmacokinetics; oral dosing): 58% | binding to brain 5-HT1B receptors (PET) (brain 5-HT1B receptors): bind dose-dependently | EC50 (phospholipidosis (PLD)): 164 µM | activity at adrenergic α1A receptor (adrenergic α1A receptor): antagonist | binding to adrenergic α1D receptor (adrenergic α1D receptor): binds | tolerability (healthy volunteers): well tolerated | ECG (beagle dogs; 1-month): no treatment-related effect on ECG | pathological findings in spinal cord or any CNS tissues (beagle dogs; 1-month, 2.3 mg/kg/day): no pathological findings | pathological findings in spinal cord or any CNS tissues (beagle dogs; 1-month, 14 mg/kg/day): no pathological findings | dogs with mild to marked increases in liver enzymes (incidence) (beagle dogs; 1-month, 47 mg/kg/day): 4 of 12 | electron microscopy of liver and gallbladder (beagle dogs; 1-month, 47 mg/kg/day): lamellar bodies consistent with PLD | liver microscopic findings (beagle dogs; 1-month, 47 mg/kg/day): inflammatory cell infiltration, degenerative and necrotic changes in the centrilobular region and moderate pigments in histiocytes | lymphoid tissues microscopic findings (beagle dogs; 1-month, 47 mg/kg/day): increased incidence and severity of lymphocytolysis | ALT increase in affected dogs (beagle dogs; [2]): up to 17 fold vs. pretest | Aspartate aminotransferase (AST) increase in affected dogs (beagle dogs; [2]): up to 7 fold vs. pretest | GLDH increase in affected dogs (beagle dogs; [2]): up to 37 fold vs. pretest | alanine aminotransferase (ALT) group mean elevation (beagle dogs; [3]): approximately 3 fold | glutamate dehydrogenase (GLDH) group mean elevation (beagle dogs; [3]): ~7 fold | mortality (beagle dogs; 1-month, 2.3, 14, 47 mg/kg/day): All animals survived to scheduled necropsy | ophthalmology observations (beagle dogs; 1-month, all doses): No treatment-related observations were seen in the eyes of any dog | platelet counts increase (beagle dogs; 1-month, females, 47 mg/kg/day): 24–52% | platelet counts increase (beagle dogs; 1-month, males, 47 mg/kg/day): 10–15% | pathological findings in spinal cord or any CNS tissues (beagle dogs; recovery animals previously dosed at 47 mg/kg/day): no pathological findings
